The list is not random: actives were taken first. Their share in the collection is about 3.1%.
OX1R antag-1 – antagonists of human orexin 1 receptor; CHO/OX1R cells, Fluo-8 calcium fluorescence, orexin A; inhibition, % at 5 µM; 330,000 tested, 0.43% active;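 active = inhibition above its plate's threshold, mean inhibition of all tested compounds on the plate plus 3 SD, cut at about 37% in these data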;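 note: 0% = orexin A challenge wells and 100% = SB-334867-A antagonist wells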
OX1R antag-2 – OX1R (human) antagonism. O43613. OX1R-expressing cells, FRET antagonist read-out. inhibition, % at 6.6 µM. 330,000 tested, 1.8% active; in the data active = inhibition mostly above about 38%, no sharp cut-off; inactive = mostly below about 40%;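 note: 0% = agonist challenge alone and 100% = reference antagonist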
GalR3 antag – human GalR3 antagonism; O60755; HEK293 GalR3-CNG cAMP membrane potential fluorescence; galR3 body fused to GalR1 C-terminus; inhibition, % at 3 µM; 360,000 tested, 0.44% active; AID 651719;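 active = inhibition above the screen-wide average plus 3 SD, cut at about 13% in these data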;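 note: forskolin and galanin both at EC90 stimulate the cells; cAMP rise reported by CNG channel membrane potential dye signal; 0% = forskolin plus galanin with DMSO and 100% = forskolin alone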
Target sequence (O60755 1-299 limits assumed): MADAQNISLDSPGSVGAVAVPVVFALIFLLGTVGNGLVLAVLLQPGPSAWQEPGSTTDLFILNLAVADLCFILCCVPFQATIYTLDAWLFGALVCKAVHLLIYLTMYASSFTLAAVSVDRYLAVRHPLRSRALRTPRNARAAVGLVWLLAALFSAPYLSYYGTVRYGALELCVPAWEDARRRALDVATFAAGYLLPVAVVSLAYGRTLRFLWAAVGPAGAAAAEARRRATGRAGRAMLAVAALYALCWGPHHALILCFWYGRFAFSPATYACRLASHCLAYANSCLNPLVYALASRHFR
CHO parental Ca – counter-screen: ATP calcium response change in parental CHO cells; parental CHO-K1, ATP-induced calcium, Fluo-8 fluorescence; inhibition, % at 5.6 µM; 330,000 tested, 0.63% active; AID 463079;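 active = inhibition above that plate's mean sample inhibition plus 3 SD, cut at about 26% in these data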;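 note: 0% = ATP-challenged DMSO wells and 100% = DMSO wells without ATP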
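Assay system: untransfected parental CHO cell line. Also added: ATP agonist challenge. Dosing: one dose, 5.6 µM nominal. Measured by: Fluo-8 fluorescence. Read-out: % inhibition. Benchmarks: ATP wells versus no-ATP DMSO wells. Repeats: no replicates.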
GPR7 antag – antagonists of human GPR7 (neuropeptides B/W receptor 1) | P48145 | GPR7-expressing cells, fluorescence antagonist assay | inhibition, % at 4.4 µM | 290,000 tested, 1.1% active | AID 1861; in the data active = inhibition above about 16%, passing the limit was not always enough;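 note: cells stimulated with the agonist NPW; 0% = agonist with vehicle and 100% = vehicle without agonist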
Target sequence (P48145 whole entry, looked up): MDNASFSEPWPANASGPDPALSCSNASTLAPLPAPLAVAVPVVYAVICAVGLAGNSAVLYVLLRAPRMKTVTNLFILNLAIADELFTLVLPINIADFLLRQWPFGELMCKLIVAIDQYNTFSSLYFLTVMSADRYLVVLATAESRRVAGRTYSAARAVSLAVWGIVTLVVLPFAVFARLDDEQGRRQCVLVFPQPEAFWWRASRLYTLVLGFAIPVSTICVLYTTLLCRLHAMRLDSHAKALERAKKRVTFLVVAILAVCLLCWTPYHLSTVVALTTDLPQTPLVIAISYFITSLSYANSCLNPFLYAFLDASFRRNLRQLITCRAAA
* marks the source's active call; other numbers are inactive results; . = no result shown.

SMILES | OX1R antag-1 | OX1R antag-2 | GalR3 antag | CHO parental Ca | GPR7 antag
CCOc1ccc(-c2nnc(SCC(=O)Nc3ccc4c(c3)c3ccccc3n4CC)n2N)cc1 | -17.3 | 12.7 | -5.2 | -18.8 | 7.2
CCN(CC)c1ccc(/C=C/c2nc3ccccc3s2)cc1 | 27.9 | 14.5 | . | -2.8 | 9.9
O=[N+]([O-])c1ccccc1Nc1cccc(F)c1 | . | . | -5.0 | . | .
O=C(NCc1ccccc1)[C@@H]1CCCN1C(=O)[C@H]1CCCN1C(=O)N1CCCCC1 | . | . | -5.6 | . | .
CC1CCN(C(=O)COC(=O)c2cc3ccccc3oc2=O)CC1 | -4.5 | 42.3* | -5.7 | -11.1 | .
COc1ccc2sc(NC(C)=O)nc2c1 | -5.0 | 15.4 | -3.9 | 4.6 | 11.6
O=S(=O)(c1ccccc1)N(CC1CO1)c1cccc2ccccc12 (centres undefined) | 11.8 | 67.1* | -0.6 | -16.3 | -2.4
COc1ccc(Nc2ccncc2[N+](=O)[O-])cc1 | -13.3 | 41.1* | 2.0 | 3.3 | -7.9
CN(c1ccccc1)S(=O)(=O)c1cccc(C(=O)NNC(=O)c2ccccc2)c1 | 8.6 | 45.8* | -3.6 | 30.9 | -8.6
COc1ccc(-c2nc3ccc(C)cn3c2NCc2ccccc2)cc1SC1CCCCC1 | 76.6* | 18.2 | . | 93.6* | .
COc1ccc(N(C)S(=O)(=O)c2cccc(C(=O)Nc3cccc(C(=O)NC4CC4)c3)c2)cc1 | -4.8 | 8.4 | -6.0 | -15.8 | .
O=C(Nc1ccccc1)C1CCCN(S(=O)(=O)c2ccc(-n3cnnn3)cc2)C1 (centres undefined) | -8.9 | 10.9 | 5.0 | -9.2 | 1.8
O=S(=O)(c1ccc2c(c1)CCCN2)N1CCCCC1 | 13.7 | 15.5 | -3.5 | -2.1 | .
C=CCn1c(=N)n(CC(=O)c2cccc([N+](=O)[O-])c2)c2ccccc21 | -21.1 | 38.6* | -2.0 | -6.3 | 0.4
Cc1ccc(Cn2c(=N)c(C(=O)NCc3ccco3)cc3c(=O)n4ccccc4nc32)cc1 | -14.5 | 28.6 | -6.9 | -13.7 | -2.3
Cc1cccc(-c2cc(=O)c(C(=O)O)cn2-c2ccc(F)cc2F)c1 | 4.8 | 57.8* | -7.1 | -1.2 | .
COc1cccc2c1Oc1ncccc1N(C(=O)CCC(=O)NCc1ccccc1)C2 | -17.1 | 5.6 | 0.7 | -12.2 | 11.5
COc1cccc(C2=CC(c3ccc(C)cc3)n3ncnc3N2)c1 (centres undefined) | -32.4 | 27.7 | . | -23.4 | 2.6
CCC(=O)Nc1ccc(Br)c(Cl)c1 | -9.0 | 5.7 | -4.0 | -0.3 | -7.9
O=C(Nc1cccc(-c2cn3ccccc3n2)c1)c1cccc(Cl)c1 | 82.5* | 92.6* | -3.4 | 72.5* | -18.0
O=C(CNC(=O)c1cccc(F)c1)N/N=C/c1ccc([N+](=O)[O-])s1 | -8.5 | 49.5* | -7.9 | -4.9 | 5.0
CC(=O)c1c(C)[nH]c(C(=O)OCC(=O)Nc2cccc(S(=O)(=O)N3CCCC3)c2)c1C | 39.1* | 13.3 | -10.7 | 28.7 | 3.0
CCOC(OCC)c1cn(Cc2ccc3c(c2)C(=O)c2ccccc2C3=O)nn1 | -14.9 | 76.2* | -8.5 | -9.3 | -5.2
COC(=O)C1=C(C)N(Cc2cccc(C(F)(F)F)c2)C(=NCc2ccc(OC)cc2)NC1c1ccccc1 (centres undefined) | . | . | -5.7 | . | .
COc1ccc(C)cc1NC(=O)CSc1nc2scc(C)c2c(=O)[nH]1 | -6.5 | 71.1* | -3.0 | 1.9 | -11.1
SMILES | OX1R antag-1 | OX1R antag-2 | GalR3 antag | CHO parental Ca | GPR7 antag
O=C(c1ccccc1)N1N=C(c2ccccc2)CC1(O)C(F)(F)F (centres undefined) | -22.7 | -3.5 | 6.6 | -14.2 | -12.4
CCCCNc1c(-c2ccc(OC)c(SC3CCCCC3)c2)nc2ccc(C)cn12 | 90.2* | 31.7* | -5.3 | 98.5* | .
Cc1ccc(S(=O)(=O)N2CC3C(=O)CC(c4ccccc4)N(S(=O)(=O)c4ccc(C)cc4)C3CC2c2cccc(Cl)c2)cc1 (centres undefined) | . | . | -8.8 | . | .
Cn1cc2cccc([N+](=O)[O-])c2n1 | -0.3 | 73.9* | -6.3 | -1.4 | 0.6
C#CCOCCOCCOCCNc1nc(N2CCN(C(=O)CCCCCCCCCCNC(=O)[C@H](CCCCN)n3cc(C)nn3)CC2)nc(N2CCN(C(=O)CCCCCCCCCCNC(=O)[C@@H]([C@H](C)CC)n3cc(CCCCCN)nn3)CC2)n1 | -7.5 | -3.8 | . | 73.5* | .
Cc1cccn2c(=O)c3cc(C(=O)NCCc4ccccc4)c(=N)n(CCCn4ccnc4)c3nc12 | -35.5 | 58.7* | -1.0 | -15.6 | -4.6
COc1cccc(C(=O)N[C@H](C(=O)N2CCC[C@H]2C(=O)NCc2ccccc2)C(C)C)c1 | . | . | -6.3 | . | .
CCOC(=O)C1=CCN(S(=O)(=O)c2ccc([N+](=O)[O-])cc2)C1c1ccc(C)cc1 (centres undefined) | . | . | -3.0 | . | .
Cc1nn(-c2ccccc2)c2sc(C(=O)NNC(=O)COc3ccccc3)cc12 | -9.2 | 48.6* | 0.3 | -6.1 | -2.5
CCOC(=O)c1csc(-c2sccc2Br)n1 | -11.4 | 44.9* | 9.0 | -8.4 | -4.9
Cc1[nH]nc(-c2ccc(O)cc2O)c1-c1ccc(Cl)cc1 | 12.5 | -1.8 | -6.7 | 12.7 | 1.1
CC(C)CN(C(=O)CSc1nc2ccccc2o1)c1c(N)n(Cc2ccccc2)c(=O)[nH]c1=O | 0.9 | 30.6* | -4.2 | -21.0 | .
COc1cc2nc(/C=C/c3ccc(N(C)C)cc3)sc2cc1SC | 60.2* | 26.8 | -3.5 | 51.8* | 4.5
C=CCC[C@H](CCCCC)OC(=O)/C=C/[C@@H](O)[C@H](O)C[C@H](O)CC=C | . | . | -6.0 | . | .
O=C(/C=C/c1ccc([N+](=O)[O-])s1)N1CCCC1 | -17.7 | 51.6* | -8.0 | -15.3 | -2.9
CCOC(=O)N1CCN(CC(=O)Nc2ccc(F)c(F)c2F)CC1 | -1.2 | 5.6 | -0.9 | -7.0 | -17.6
O=C1/C(=C/c2ccc(N3CCOCC3)o2)SC(=Nc2ccccc2)N1CCc1c[nH]c2ccccc12 | 75.0* | 0.9 | . | 92.0* | 25.6
Cc1ccc(NS(=O)(=O)c2ccc(-c3coc(C)n3)cc2)c(Cl)c1 | . | . | -6.8 | . | .
c1ccc(COCCc2cn(Cc3ccccc3)c3ccccc23)cc1 | . | . | -7.3 | . | .
O=C(Nc1ccncc1)c1cccc(S(=O)(=O)N2CCCC2)c1 | 6.5 | 25.0 | -1.2 | -9.6 | -5.8
OCC1OC(C(N=Nc2ccccc2)=NNc2ccccc2)C(O)C1O (centres undefined) | . | . | -4.6 | . | .
COc1cccc(CNC(=O)[C@H]2CCCN2C(=O)[C@H]2CCCN2C(=O)c2ccccc2)c1 | . | . | -6.3 | . | .
CC(=O)c1ccc(N2CCN(C(=O)c3ccc(-c4ccccc4)cc3)CC2)cc1 | -3.6 | 5.7 | -10.2 | 12.2 | 12.6
COc1cc(CN(CC(C)C)S(=O)(=O)c2ccccc2Br)cc(OC)c1 | 34.6 | 33.5* | -5.7 | -19.9 | .
O=C(NC1CCN(Cc2ccccc2)CC1)c1cc(S(=O)(=O)N2CCOCC2)ccc1Cl | . | . | -5.1 | . | .
CCOC(=O)C1(C(=O)OCC)N=C(c2ccccc2)C=C1c1ccccc1 | . | . | -6.7 | . | .
CCN(CC)C(=O)CSc1nc(N)c(C#N)c(-c2cccs2)c1C#N | -9.1 | 1.7 | -2.1 | -16.6 | -4.4
COc1ccc(CCCN2CCC(CN3CCNC(=O)C3=O)CC2)cc1OC | . | . | -5.4 | . | .
Cc1ccnn1CC(=O)N/N=C/c1ccc([N+](=O)[O-])s1 | -18.1 | 51.2* | 0.1 | -13.4 | -18.1
